# Hits are enriched below; roughly 11% of the tested compounds scored in any of these assays.
# SF1 activator – activates the human nuclear receptor SF-1. CHO-K1 Gal4-SF-1 LBD luciferase reporter; % increase over DMSO SF-1-specific signal. activation, % at 10 µM. 1.9% of 65,000 active. AID 522;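 active = activation above the mean activation of all tested compounds plus 3 SD, cut at about 50% in these data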
#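 Assay system: CHO-K1 cells co-transfected with Gal4 DBD–human SF-1 LBD, 5xGal4 luciferase reporter / Input: 4,000 cells per well / Incubation: 20 h compound exposure at 37 °C after 1 h cell settling / Detection: SteadyLite luciferase luminescence / Control set: DMSO negative control and −SF1 background wells / Replication: one test per compound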
# RORa activator – activates the human nuclear receptor RORA. P35398. CHO-K1 Gal4-RORA LBD luciferase reporter, luminescence; percent increase over mock-subtracted basal signal. activation, % at 10 µM. 1.5% of 65,000 active;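 active = activation above the mean of all tested compounds plus 3 SD, cut at about 49% in these data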;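 note: 0% = DMSO-treated RORA cells and 100% = added signal equal to DMSO minus mock-transfected cells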
# Target sequence (P35398 whole entry, looked up, the tested form may be a part): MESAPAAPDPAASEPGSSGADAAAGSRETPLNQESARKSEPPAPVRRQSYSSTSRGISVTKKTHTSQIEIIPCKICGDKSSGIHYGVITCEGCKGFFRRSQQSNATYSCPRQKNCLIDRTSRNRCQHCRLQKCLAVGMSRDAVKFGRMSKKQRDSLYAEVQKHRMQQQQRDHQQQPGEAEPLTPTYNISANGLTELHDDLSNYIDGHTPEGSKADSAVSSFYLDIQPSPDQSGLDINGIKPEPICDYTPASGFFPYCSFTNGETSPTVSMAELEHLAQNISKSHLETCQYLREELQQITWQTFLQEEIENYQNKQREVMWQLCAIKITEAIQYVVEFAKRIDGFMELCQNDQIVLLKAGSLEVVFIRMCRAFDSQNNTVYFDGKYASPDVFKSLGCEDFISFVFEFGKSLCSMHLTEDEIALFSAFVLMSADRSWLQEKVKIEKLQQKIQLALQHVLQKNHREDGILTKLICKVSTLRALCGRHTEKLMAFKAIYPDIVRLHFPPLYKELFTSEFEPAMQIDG
# M1 antagonist – antagonists of rat M1 muscarinic receptor. 3.4% of 64,000 active. CHO-M1 cells, Fluo-4 calcium, ACh EC80 antagonist mode; stronger effect = lower value. B-score at 10 µM. P08482;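 active = calcium fluorescence response, raw or row-and-column corrected B-score, differing from the plate sample mean either way at a set confidence level, mostly lower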
# mHtt clearance – compounds clearing mutant huntingtin protein; inhibition, % at 1.5 µM; AID 853; HeLa Exon1htt(103Q)mCFP, aggregate imaging; zero = plate's median compound well; 0.42% of 47,000 active;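 active = inhibition of aggregate fluorescence above about 70%, also judged a hit by eye on the cell image, limit read from the data, passing the limit was not always enough; inconclusive = no rule stated for this call; inactive = not judged a hit on image review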;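 note: cells exposed to compound for three days before fixation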
# M1 agonist – M1 muscarinic receptor agonism | CHO-M1 cells, Fluo-4 calcium fluorescence, agonist mode; stronger effect = higher value | B-score at 10 µM | 3% of 64,000 active | AID 626;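 active = fluorescence rise, raw or as B-score row- and column-corrected plate score, outside the 99.7% band of its plate's samples, either direction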
# D1 allo mod – allosterically modulates the human D1 dopamine receptor; P21728; HEK293 D1, CRE-luciferase, dopamine EC30 potentiation; actives deviate in either direction; B-score at 10 µM; 5.9% of 58,000 active; AID 641;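 active = luminescence count or its row- and column-corrected plate score outside the 99.7% band of the plate's sample wells, on either side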
# Numbers without * were called inactive; u = inconclusive; x = no result given.
SMILES,SF1 activator,RORa activator,M1 antagonist,mHtt clearance,M1 agonist,D1 allo mod
COc1ccc(-c2nc(=S)[nH][nH]2)cc1,13,5,0.13,23,0.19,-0.039
CC1(C)Cc2c(C#N)c(N3CCN(C(=O)c4ccco4)CC3)nc(Cc3ccccc3)c2CO1,-16,-25,0.019,-4,-0.15,x
CCN1C=CC(=C2C(=O)c3ccccc3C2=O)C=C1,-80,-67,-0.066,-74,-0.049,-8.8*
COCCCn1c(-c2ccco2)nc2ccccc2c1=O,14,3,-0.52,x,0.024,2.7
COc1ccc(CNC(=O)NC2CCCCC2)cc1,50*,4,-0.19,-24,1,-0.047
COc1ccc2c(c1OC)C(=O)N1c3ccccc3SC21 (configuration not stated),72*,10,-0.014,x,-0.25,x
CN1C(=O)CC(N2CCN(CC(=O)N3CCCC3)CC2)C1=O (configuration not stated),-10,5,0.016,x,0.3,-1
Cc1ccc(C(=O)Nc2ccc3c(c2)CCC3)o1,59*,16,0.45,x,0.31,-3.5
CC1(C)Cc2c(sc(NC(=O)c3ccc(Br)o3)c2C#N)CO1,62*,9,0.5,x,0.25,-2.1
CCCCn1nnc(NC(=O)c2cc3ccccc3o2)n1,31,15,-1.4,6,0.37,0.41
CCC(=O)Nc1cc(NC(=O)CSc2ncc(-c3ccc(F)cc3)n2Cc2ccco2)ccc1C,69*,55*,-0.1,-12,0.24,0.23
CCn1c(NCc2cc(Br)ccc2NS(=O)(=O)c2ccc(C)cc2)nc2ccccc21,x,x,x,-2,x,x
CC1CCN(c2ncnc3c2cnn3-c2ccccc2)CC1,21,38,-1.1,x,-0.22,-3*
CCn1c(SCc2nc3ccccc3s2)nnc1-c1cccs1,49,33,-0.098,-22,2.2,0.075
CC(C)Oc1ccc(NC(=O)Oc2ccccc2)cc1,52*,39,0.038,x,-1.2,-2.6
CCC(Sc1nnnn1-c1ccccc1)C(=O)NC(C)c1ccccc1 (configuration not stated),7,-5,0.095,71*,2.4,-0.12
O=c1oc(-c2cccnc2)nc2ccccc12,6,-5,-0.13,-1,0.9,-4.5*
c1ccc(-c2nnc(CSc3nnc(-c4cccs4)o3)o2)cc1,6,14,-0.13,-1,-0.017,3
Cc1ccc2c(c1)c1ncnc(N3CCOCC3)c1n2C,46,14,0.074,2,-0.99,1.4
O=S(=O)(c1ccccc1)c1nc(-c2ccco2)oc1NCc1cccnc1,-2,-10,-0.49,x,-0.28,4.9*
CCCCCn1nc(-c2ccccc2)c2nc3ccccc3nc21,x,x,x,6,x,x
COC(=O)C1CCN(C(=O)C(C)Oc2ccc(Cl)cc2Cl)CC1 (configuration not stated),4,0,1.2*,x,-0.15,0.71
COc1cc2[nH]c3c(N4CCN(c5ccc(Cl)cc5)CC4)ncnc3c2cc1OC,4,27,0.14,43,-0.04,x
CCOC(=O)CCc1c(C)c(C#N)c2nc3ccccc3n2c1-n1ccnc1,4,14,-0.49,0,-1.1,0.19
COc1ccc(OC)c(Nc2cc(-c3ccccc3)nc(N)n2)c1,-45,-33,0.21,x,-0.028,-2.1
SMILES,SF1 activator,RORa activator,M1 antagonist,mHtt clearance,M1 agonist,D1 allo mod
O=C(c1ccc(Br)o1)N1CCN(C/C=C/c2ccccc2)CC1,-4,-17,-0.22,13,-0.27,-3.7*
O=C(CCN1C(=O)COc2ccccc21)NCCCN1CCN(c2ccccc2F)CC1,20,-22,0.59,-40,0.44,-3.1*
Cc1cc(C(=O)Nc2sc3c(c2C#N)CCC(C)C3)cs1 (configuration not stated),33,91*,0.067,x,-0.67,-0.48
CCOC(=O)N1CCC(Nc2ncnc3c2cnn3-c2ccc(C)cc2C)CC1,-7,0,0.15,29,-1.6,-3.7*
COc1ccc(C2CC(C(F)(F)F)n3nc(C(=O)NCc4c(C)nn(C)c4C)c(Cl)c3N2)cc1 (configuration not stated),13,19,0.7,x,0.027,-3.1*
COc1ccc(N2CCN(C(=O)c3ccc4nc(N5CCCCC5)sc4c3)CC2)cc1,31,68*,0.24,x,0.27,1.3
COC(=O)c1nn(-c2c(C)n(C)n(-c3ccccc3)c2=O)cc1O,10,0,-0.86,x,0.61,0.037
COc1ccc(NC(=O)CN(C)S(=O)(=O)c2ccc3c(c2)OCCO3)c2ncccc12,-2,0,-0.43,-14,-0.12,2.3
CCCn1c2c(c(O)c(C(=O)Nc3ccc(C)cn3)c1=O)CCCC2,-2,-6,0.38,x,-0.55,-1.3
Cc1cc(-n2c(C)cc(C(=O)CN3C(=O)NC4(CCCCC4)C3=O)c2C)no1,-7,-4,1.7*,x,0.48,-0.36
O=C(c1cc(-c2cccc(O)c2)on1)N1CCCCC1,13,0,-0.86,x,0.23,-4.8*
CCCCN(CC)C(=O)C1CCC(=O)N(c2ccc(OC)cc2)C1c1ccc(OC)c(OC)c1 (configuration not stated),0,-6,0,x,0.52,x
CCOC(=O)C1=C(CC)Nc2ccccc2N=C1NC(=O)Nc1ccccc1OC,4,-17,0.84*,x,0.87,0.25
CCCCN(C)S(=O)(=O)c1cc(Br)cc2c1N(C(=O)C1CC1)CC2,2,2,-0.46,x,0.59,1.4
O=C(Nc1cccc2nsnc12)c1ccc2c(c1)OCO2,x,x,x,6,x,x
CC(C)C(=O)Nc1cccc(NC(=O)CCN2C(=O)c3ccccc3S2(=O)=O)c1,-12,-17,1.4*,7,0.51,0.69
Cc1cc2c(cc1C)NC(c1c(C)n(C)n(-c3ccccc3)c1=O)C1=C(CC(C)(C)CC1=O)N2 (configuration not stated),62*,36,-0.38,x,47*,-0.56
Cc1cc(NC(=O)CSc2ccc(-c3ccccc3)nn2)no1,x,x,x,57,x,x
COc1ccc(NC(=O)Nc2cccc(C)n2)cc1,64*,28,0.048,x,-0.16,-0.0063
CC(C)(C)c1ccc(C(=O)Nc2cnccn2)cc1,21,-8,-0.65,38,0.32,-3.4*
Cc1ccc(OCCN2CCN(C(=O)CCC(=O)Nc3nnc(C)s3)CC2)cc1,-6,-5,-0.77,9,-1.1,-0.63
C=CCOc1c(CNc2ccc(S(N)(=O)=O)cc2)cccc1OC,x,x,x,-118,x,x
O=C(NC1CCCCC1)c1cc2nc3c(c(C(F)(F)F)n2n1)CCCC3,50*,34,0.3,x,-0.022,1.9
NC(=O)CSc1nc(-c2ccccc2Cl)ns1,17,19,-0.26,21,0.1,-0.69
Cc1ccc(C(=O)N2CCN(C3c4cccc5cccc(c45)C3NS(=O)(=O)c3ccccc3)CC2)cc1 (configuration not stated),x,x,x,15,x,x
O=C(CSc1nnnn1C1CCCCC1)Nc1nc2c(s1)CCCC2,-11,30,-0.2,8,0.16,-0.97
Cc1ccc(OCC(O)CN2C(=O)NC(C)(C)C2=O)cc1 (configuration not stated),x,x,x,-206,x,x

# Compound activity from PubChem BioAssay.
